Values after ≈ are worked out from the molar mass of the structure shown.
Experiments:
[1] = system: Enterococcus faecalis; test: Compound was tested for the inhibition of cell wall biosynthesis and growth against Enterococcus faecalis (ATCC 29212) (sensitive strain); type: functional
How it was run: (§1)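 Broth microdilution MIC in brain heart infusion medium with 0.1% casamino acids. Log-phase cells were diluted to about 5×10^5 CFU/mL and exposed to compound serially diluted in DMSO (5% final DMSO). OD600 was read in microtiter plates. MIC (µg/mL) was called where [OD600 control − OD600 test]/[OD600 control − OD600 media] × 100 > 90%.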

[2] = system: Escherichia coli; test: Compound was tested for the inhibition of cell wall biosynthesis and growth against Escherichia coli (BAS849) (super-sensitive permeability mutant of E. coli) (sensitive strain); type: functional
How it was run: (§2)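 MIC by broth dilution in brain heart infusion medium with 0.1% casamino acids. Log-phase cells diluted to about 5×10^5 CFU/mL and exposed to compound serially diluted in DMSO (5% final DMSO). OD600 read on a plate reader; MIC taken as the concentration giving >90% growth inhibition relative to untreated control, corrected for medium blank.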

[3] = system: Enterococcus faecalis; test: Compound was tested for the inhibition of cell wall biosynthesis and growth against Enterococcus faecalis (CL5244) (Vancomycin-resistant); type: functional; how it was run: as §1
[4] = system: Staphylococcus epidermidis; test: Compound was tested for the inhibition of cell wall biosynthesis and growth against Staphylococcus epidermidis (ATCC 12228) (sensitive strain); type: functional; how it was run: as §2
[5] = system: Staphylococcus aureus; test: Compound was tested for the inhibition of cell wall biosynthesis and growth against Staphylococcus aureus (ATCC 43300) (Methicillin-resistant); type: functional; how it was run: as §1
[6] = system: Enterococcus faecalis; test: Compound was tested for the inhibition of cell wall biosynthesis and growth against Enterococcus faecalis (CL4877) (Vancomycin-resistant); type: functional; how it was run: as §1
[7] = system: Staphylococcus aureus; test: Compound was tested for the inhibition of cell wall biosynthesis and growth against Staphylococcus aureus (ATCC 29213) (sensitive strain); type: functional; how it was run: as §1
[8] = system: Enterococcus faecium; test: Compound was tested for the inhibition of cell wall biosynthesis and growth against Enterococcus faecium (ATCC51559) (Vancomycin-resistant); type: functional; how it was run: as §1
[9] = system: Enterococcus faecium; test: Compound was tested for the inhibition of cell wall biosynthesis and growth against Enterococcus faecium (ATCC49624) (sensitive strain); type: functional; how it was run: as §1
[10] = The compound was tested for inhibitory activity against PGP30 bacterial cell wall biosynthesis; type: functional, Bacteria
[11] = system: Enterococcus faecalis; test: Compound was tested for the inhibition of cell wall biosynthesis and growth against Enterococcus faecalis (ATCC51575) (Vancomycin-resistant); type: functional; how it was run: as §1
[12] = system: Enterococcus faecium; test: Compound was tested for the inhibition of cell wall biosynthesis and growth against Enterococcus faecium (CL4931) (Vancomycin-resistant); type: functional; how it was run: as §1
[13] = system: Enterococcus faecium; test: Compound was tested for the inhibition of cell wall biosynthesis and growth against Enterococcus faecium (ATCC49624) (sensitive strain)

| Structure (SMILES) | MIC [1] | MIC [2] | MIC [3] | MIC [4] | MIC [5] | MIC [6] | MIC [7] | MIC [8] | MIC [9] | IC50 [10] | MIC [11] | MIC [12] | MIC [13] |
| --- | --- | --- | --- | --- | --- | --- | --- | --- | --- | --- | --- | --- | --- |
| CCCCCCCCCCCCOP(=O)(O)OC1OC(C(N)=O)C(OC)C(NC(=O)Nc2ccc(Cl)c(C(F)(F)F)c2)C1OC1OC(CO)C(O)C(O)C1NC(=O)c1cccc(C(F)(F)F)c1 (stereo unspecified) | 6.25 µg/mL (≈ 6.19 µM) | 12.5 µg/mL (≈ 12.4 µM) | 6.25 µg/mL (≈ 6.19 µM) | 6.25 µg/mL (≈ 6.19 µM) | 6.25 µg/mL (≈ 6.19 µM) | 3.12 µg/mL (≈ 3.09 µM) | 6.25 µg/mL (≈ 6.19 µM) | 6.25 µg/mL (≈ 6.19 µM) | 6.25 µg/mL (≈ 6.19 µM) | 8.2 µg/mL (≈ 8.12 µM) | 6.25 µg/mL (≈ 6.19 µM) | 6.25 µg/mL (≈ 6.19 µM) | – |
| CCCCCCCCCCCCCCC(OP(=O)(O)OC1OC(C(N)=O)C(OC)C(NC(=O)Nc2ccc(Cl)c(C(F)(F)F)c2)C1OC1OC(CO)C(O)C(O)C1NC(=O)c1cccc(C(F)(F)F)c1)C(=O)O (stereo unspecified) | 3.12 µg/mL (≈ 2.85 µM) | > 25 µg/mL | 6.25 µg/mL (≈ 5.71 µM) | 6.25 µg/mL (≈ 5.71 µM) | 3.12 µg/mL (≈ 2.85 µM) | 3.12 µg/mL (≈ 2.85 µM) | 6.25 µg/mL (≈ 5.71 µM) | 3.12 µg/mL (≈ 2.85 µM) | 3.12 µg/mL (≈ 2.85 µM) | 9.2 µg/mL (≈ 8.4 µM) | 6.25 µg/mL (≈ 5.71 µM) | 6.25 µg/mL (≈ 5.71 µM) | – |
| CCCCCCCCCCCCO[C@H](COP(=O)(O)OC1OC(C(N)=O)C(O)C(NC(=O)Nc2ccc(OC(F)(F)F)cc2)C1OC1OC(CO)C(O)C(O)C1NC(=O)c1cccc(C(F)(F)F)c1)C(=O)O (stereo partly specified) | 6.25 µg/mL (≈ 5.87 µM) | > 25 µg/mL | 6.25 µg/mL (≈ 5.87 µM) | 6.25 µg/mL (≈ 5.87 µM) | 6.25 µg/mL (≈ 5.87 µM) | 6.25 µg/mL (≈ 5.87 µM) | 6.25 µg/mL (≈ 5.87 µM) | 12.5 µg/mL (≈ 11.7 µM) | 6.25 µg/mL (≈ 5.87 µM) | 9.2 µg/mL (≈ 8.64 µM) | 25 µg/mL (≈ 23.5 µM) | 6.25 µg/mL (≈ 5.87 µM) | – |
| CCCCCCCCCCCCO[C@H](COP(=O)(O)OC1OC(C(N)=O)C(O)C(NC(=O)Nc2ccc(Cl)c(C(F)(F)F)c2)C1OC1OC(CO)C(O)C(O)C1NC(=O)c1cccc(C(F)(F)F)c1)C(=O)O (stereo partly specified) | 3.12 µg/mL (≈ 2.88 µM) | 12.5 µg/mL (≈ 11.5 µM) | 3.13 µg/mL (≈ 2.89 µM) | 12.5 µg/mL (≈ 11.5 µM) | 12.5 µg/mL (≈ 11.5 µM) | 3.13 µg/mL (≈ 2.89 µM) | 12.5 µg/mL (≈ 11.5 µM) | 6.25 µg/mL (≈ 5.77 µM) | 6.25 µg/mL (≈ 5.77 µM) | 10.6 µg/mL (≈ 9.78 µM) | 12.5 µg/mL (≈ 11.5 µM) | 6.25 µg/mL (≈ 5.77 µM) | – |
| CCCCCCCCCCCCOP(=O)(O)OC1OC(C(N)=O)C(O)C(NC(=O)Nc2ccc(Cl)c(C(F)(F)F)c2)C1OC1OC(CO)C(O)C(O)C1NC(=O)c1cccc(C(F)(F)F)c1 (stereo unspecified) | 3.12 µg/mL (≈ 3.13 µM) | 12.5 µg/mL (≈ 12.6 µM) | 3.13 µg/mL (≈ 3.14 µM) | 12.5 µg/mL (≈ 12.6 µM) | 6.25 µg/mL (≈ 6.28 µM) | 3.13 µg/mL (≈ 3.14 µM) | 6.25 µg/mL (≈ 6.28 µM) | 12.5 µg/mL (≈ 12.6 µM) | 12.5 µg/mL (≈ 12.6 µM) | 15.4 µg/mL (≈ 15.5 µM) | 12.5 µg/mL (≈ 12.6 µM) | 3.13 µg/mL (≈ 3.14 µM) | – |
| CCCCCCCCCCCCO[C@H](COP(=O)(O)OC1OC(C(N)=O)C(OC)C(NC(=O)Nc2ccc(Cl)c(C(F)(F)F)c2)C1OC1OC(CO)C(O)C(O)C1NC(=O)c1ccccc1)C(=O)O (stereo partly specified) | 12.5 µg/mL (≈ 12.1 µM) | 25 µg/mL (≈ 24.3 µM) | 12.5 µg/mL (≈ 12.1 µM) | 12.5 µg/mL (≈ 12.1 µM) | 25 µg/mL (≈ 24.3 µM) | 6.25 µg/mL (≈ 6.07 µM) | 12.5 µg/mL (≈ 12.1 µM) | 12.5 µg/mL (≈ 12.1 µM) | – | 6.8 µg/mL (≈ 6.61 µM) | 25 µg/mL (≈ 24.3 µM) | 25 µg/mL (≈ 24.3 µM) | 12.5 µg/mL (≈ 12.1 µM) |
| C=C(C/C=C(\C)CCC=C(C)C)CCC(C)(C)/C=C/CC/C(C)=C\CO[C@H](COP(=O)(O)O[C@H]1O[C@@H](C(N)=O)[C@@](C)(O)[C@H](OC(N)=O)[C@@H]1O[C@@H]1O[C@@H](CO[C@@H]2O[C@@H](CO)[C@@H](O)[C@H](O)[C@@H]2O)[C@@H](O[C@@H]2O[C@@H](C)[C@@H](O[C@@H]3O[C@@H](C(=O)NC4=C(O)CCC4=O)[C@H](O)[C@H](O)[C@@H]3O)[C@H](O)[C@@H]2NC(C)=O)[C@@H](O)[C@@H]1NC(C)=O)C(=O)O [MOENOMYCIN] | 0.078 µg/mL (≈ 0.0493 µM) | 0.025 µg/mL (≈ 0.0158 µM) | 0.062 µg/mL (≈ 0.0392 µM) | 0.025 µg/mL (≈ 0.0158 µM) | 0.062 µg/mL (≈ 0.0392 µM) | 0.062 µg/mL (≈ 0.0392 µM) | 0.05 µg/mL (≈ 0.0316 µM) | 1.56 µg/mL (≈ 0.986 µM) | > 200 µg/mL | 0.025 µg/mL (≈ 0.0158 µM) | 0.062 µg/mL (≈ 0.0392 µM) | 0.39 µg/mL (≈ 0.246 µM) | – |
| CN[C@H](CC(C)C)C(=O)N[C@H]1C(=O)N[C@@H](CC(N)=O)C(=O)N[C@H]2C(=O)N[C@H]3C(=O)N[C@H](C(=O)N[C@H](C(=O)O)c4cc(O)cc(O)c4-c4cc3ccc4O)[C@H](O)c3ccc(c(Cl)c3)Oc3cc2cc(c3O[C@@H]2O[C@H](CO)[C@@H](O)[C@H](O)[C@H]2O[C@H]2C[C@](C)(N)[C@H](O)[C@H](C)O2)Oc2ccc(cc2Cl)[C@H]1O [VANCOMYCIN] | 6.25 µg/mL (≈ 4.31 µM) | 0.78 µg/mL (≈ 0.538 µM) | 15.6 µg/mL (≈ 10.8 µM) | 3.13 µg/mL (≈ 2.16 µM) | 3.13 µg/mL (≈ 2.16 µM) | > 125 µg/mL | 3.13 µg/mL (≈ 2.16 µM) | > 125 µg/mL | 0.78 µg/mL (≈ 0.538 µM) | 5.2 µg/mL (≈ 3.59 µM) | > 125 µg/mL | > 125 µg/mL | – |

Source: ChEMBL document CHEMBL1132655, “Discovery of novel disaccharide antibacterial agents using a combinatorial library approach” (J Med Chem, 1999)
